Active and inactive are the calls of the source. No cut-off for these calls is given here.
Key:
Translocator protein = Translocator protein (Rattus norvegicus, UniProt P16257); assay: Displacement of [3H]PK 11195 from peripheral-type benzodiazepine receptor in rat kidney mitochondrial membranes; assay type: cell membranes, Membrane
[1] = test system: GABA-A receptor / central benzodiazepine receptor (Rattus norvegicus); assay: Displacement of [3H]flumazenil from central benzodiazepine receptor in rat cerebral cortex membranes at 10 uM; conditions: Membrane
[2] = target: Translocator protein (Rattus norvegicus) (UniProt P16257); assay: Displacement of 2-(2-(4-fluorophenyl)-1H-indol -3-yl)-N-(6-(7-nitrobenzo[c][1, 2,5]oxadiazol-4-ylamino)hexyl )-2-oxoacetamide from peripheral type benzodiazepine receptor in rat C6 glioma cells at 10 uM; assay type: cell-based
Summary of the method: (§1)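 Subconfluent rat C6 glioma cells in DMEM preincubated 30 min with PK 11195 or Ip (10 µM to 100 µM range), then stained with fluorescent PBR ligand at final 10 µM in culture medium, 30 min, 37 °C, 5% CO2. PBS wash, 4% paraformaldehyde fixation, fluorescence microscopy; displacement of cytoplasmic (mitochondrial) staining judged visually.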

[3] = target: Translocator protein (Rattus norvegicus) (UniProt P16257); assay: Displacement of 2-(2-(4-fluorophenyl)-1H-indol -3-yl)-N-(6-(7-nitrobenzo[c][1, 2,5]oxadiazol-4-ylamino)hexyl )-2-oxoacetamide from peripheral type benzodiazepine receptor in rat C6 glioma cells at 50 uM; assay type: cell-based; summary of the method: as §1

Sequence of Translocator protein (P16257 whole entry, looked up): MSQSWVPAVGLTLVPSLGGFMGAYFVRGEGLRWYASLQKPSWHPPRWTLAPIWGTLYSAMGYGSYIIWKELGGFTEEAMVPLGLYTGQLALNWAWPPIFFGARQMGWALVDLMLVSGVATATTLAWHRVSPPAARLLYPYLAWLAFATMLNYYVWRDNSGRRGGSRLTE
Sequence of Translocator protein (Rattus norvegicus) (P16257 whole entry, looked up): as above

Compound	Ki (Translocator protein) [nM]	inhibition [1] [%]	Activity [2]	Activity [3]
O=C(NCCCCCCNc1ccc([N+](=O)[O-])c2nonc12)C(=O)c1c(-c2ccc(F)cc2)[nH]c2ccccc12	12	< 10	–	–
O=C(NCCCCNc1ccc([N+](=O)[O-])c2nonc12)C(=O)c1c(-c2ccccc2)[nH]c2ccccc12	42	< 10	–	–
CCCCCCN(CCCCCC)C(=O)C(=O)c1c(-c2ccc(F)cc2)[nH]c2ccccc12	–	–	Active	Active
O=C(NCCNc1ccc([N+](=O)[O-])c2nonc12)C(=O)c1c(-c2ccccc2)[nH]c2ccccc12	994	< 10	–	–
O=C(NCCCCCCNc1ccc([N+](=O)[O-])c2nonc12)C(=O)c1c(-c2ccccc2)[nH]c2ccccc12	–	< 10	–	–
O=C(NCCNc1ccc([N+](=O)[O-])c2nonc12)C(=O)c1c(-c2ccc(F)cc2)[nH]c2ccccc12	–	< 10	–	–
CCC(C)N(C)C(=O)c1cc2ccccc2c(-c2ccccc2Cl)n1 (stereo unspecified)	–	–	Active	–
O=C(NCCCCCCNc1ccc([N+](=O)[O-])c2[n-][o+]nc12)C(=O)c1c(-c2ccccc2)[nH]c2ccccc12	17	–	–	–
O=C(NCCCCNc1ccc([N+](=O)[O-])c2nonc12)C(=O)c1c(-c2ccc(F)cc2)[nH]c2ccccc12	23	< 10	–	–
CCCN(CCC)C(=O)Cc1c(-c2ccc(Cl)cc2)nc2ccc(Cl)cn12 [ALPIDEM]	0.5	–	–	–
O=C(NCCNc1ccc([N+](=O)[O-])c2[n-][o+]nc12)C(=O)c1c(-c2ccc(F)cc2)[nH]c2ccccc12	835	–	–	–

From ChEMBL document CHEMBL1139846, “New fluorescent 2-phenylindolglyoxylamide derivatives as probes targeting the peripheral-type benzodiazepine receptor: design, synthesis, and biological evaluation” (J Med Chem, 2007)
